Results on 37 variants are retold here after the RNAGym collection of RNA variant scans (doi:10.1126/science.aae0568).

This sample holds only a part of the variants without activity. Where only a bound is given, the exact number is not on record here.

First the molecules themselves.
B1: tRNA (parent)
chain: GUUCCGUUGGCGUAAUGGUAACGCGUCUCCCUCCUAAGGAGAAGACUGCGGGUUCGAGUCCCGUACGGAACG

Variants of B1 are the subject of the series. The experiment in a line: yeast fitness relative to wild type (ratio to wild type); higher = fitter; tRNA-Arg(CCU), competitive growth, 37 C, YPD. The method in brief: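 Variants of the tRNA-Arg(CCU) gene, chemically synthesised with a 3% per-site mutation rate at 69 sites, were placed at the native genomic locus in Saccharomyces cerevisiae. The pooled strains were competed in YPD at 37°C for 24 hours in six parallel replicates. Gene amplicons from the start population and from each end population were read by 100-nucleotide paired-end sequencing. Darwinian fitness relative to wild type came from changes in genotype frequencies; genotypes needed ≥ 100 starting reads, and estimates < 0.5 were set to 0.5.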
With GUUCCGUUGGUGUGAUGGUGACGGGUCUCCCUCCUAAGGAGAAGACUGCGGGUUCGAGUCCCGUACGGAACG, the yeast fitness is not above 0.5. Next, GUUCCGUUGGUGUCAUGGUAACACGCCUCCCUCCUAAGGAGAAGACUGCGGGUUUGAGUCCCGUACGGAACG: not above 0.5; GUUCCGUUGGUGUAGUGGUAACGCGUCUCCCUCCUAAGGAGAAGACUGCGGGUUCGACUCCCGUACGGAACG: 0.725. Regarding GUUCCGUUGGUGUGAUGGUAACGCGUCUCCCUCCUAAGGAGAAGACUGCGGGUUCGAAUCCCGUACGGCACG, the yeast fitness is not above 0.5. For the variant GUUCCGUUGGUGUGAUGGUAACGGGUUUCCCUCCUAAGGAACAGACUGCGGGUUCGAGUCCCGUACGGAACG, the yeast fitness was not above 0.5. Regarding GUUCCGUUGGUGUAAUGGUCACGCGUCUCCCUCCUAAGGAGAAGACUGCGGGUUCGAGUCCCGUACGGAACG, the yeast fitness was found to be 0.777.

Regarding GUUCCGUUGGUGUAAUGGUGACGCGUCUCCCUCCUAAGGAGAAGACUGCGGGUUCGAGUCCCGUACGGAACG, the yeast fitness turned out to be 0.957.

As for GUUCCGUUGGUGUAGUGGUAACGCGUGUCCCUCCUAAGGAGAAGACUGCGGGUUCGAGUUCGGUAGGGAACG, the yeast fitness was not above 0.5. Next, GUUCCGUUGGUGUAUUGGUAACGCGUUUCCCUCCUAAGGAGAAGACUGCGGGUUCGAGUGCCGUACGGAACG: 0.563. For the variant GUUCCGUUGGUGUGAUGGAAACGCGUCUCCCUCCUAAGGAGAAGACUGCGGGUUCGAGUCCCGUACGGAACG, the yeast fitness was determined as 0.658. GUUCCGUUGGUGUUAUGGUAACGCGUCUCCCUCUUAAGGAGAAGACUGCGGGUUCGGGUCCCGUACGGAACG: the yeast fitness was not above 0.5.

With GUUCCGUUGGUGUAUUGGUAACGCGUCUCCCUCCUAAGGAGAAGACUGCGGGUUCGAGUCCCGUUCGGAACG, the yeast fitness is not above 0.5. The figure for GUUCCGUUGGUGUUAUGGUAACGCGUUUCCCUCCUUAGGAGAGGAUUGCGGGUUCGAGUCCCGUACGGAACG is 0.632; for GUUCCGUUGGUGUACUGGUAACGCGUCUCCCUCCUAAGGAGAAGACUGCGGGUUCGAGUCCCGUCCGGAUCG it is not above 0.5. Next, GUUCCGUUGGUGUCAUAGUAACACGUCUGCCUCCUAAGGAGCAGACUGCGGGUUCAAGUCCUGUACGGAACG: not above 0.5; GUUCCGUUGGUGUAGUGGUAACGCGUCUCCCUCCUAAGGAGAAGACUGCGGGUUCGAGUCCCGUACGGUACG: 0.765. The figure for GUUCCGUUGGUGUUAUGGUAACGCGUCUCCCUCUUAAGGAGAAGACUGCGGGUUCGAGUCCCGUACGGAACG is not above 0.5. For GUUCCGUUGGUGUAGUGAUAACGCGUCUCCAUCCUGAGGAGAAGACUGCGGGUUCGAGUCGCGUACGGAACG, the yeast fitness was 0.513. The figure for GUUCCGUUGGUGUACUGGUAACGCGUCUUCCUCCUAGGGAGAAGACUGCGGGUUCGAGUCCCGUACGGUACG is not above 0.5; for GUUCCGUUGGUGUGAUGGUAACGCGUGUCCUUCCUAAGGAGAAGACUGCGGGUUCGAGUCCCGUACGGAACG it is 0.618.

For the variant GUUCCGUUGGUGUGAUGGUAACGGGUUUCCCUCCUAAGGAACAGACUGCGGGUUCGAGUCCCGUAUGGAACG, the yeast fitness was not above 0.5.

Take GUUCCGUUGGUGUAGUGGUAACGCGUCUCCCUCCUAAGGAGAAGAAUGCGGGUUCGAGUCCCGUACGGAACG: the yeast fitness is 0.915.

For the variant GUUCCGUUGGUGUAGUGGUAACGCGUCUCCCACCUAAGGAGAAGACUGCGGGUUCGAGUCCCGUACGGAACG, the yeast fitness is not above 0.5. For GUUCCGUUGGUGUGAUGGUAACGCGUCUCCCUCCCAAGGAGAAGACUGCGGGUUCGAGUCCCGUACGGAUCG, the yeast fitness is not above 0.5.

Regarding GUUCCGUUGGUGUUAUGGUAACGCGUUUCCCUCCUUAGGAGAGGAUUGCGGGUUCGAGUCCCGUUCGGAACG, the yeast fitness is not above 0.5. Next, GUUCCGUUGGUGUACUGGUAACGCGUAUCCCUCCUAAGGAGAAGACUGCGGGUUCGAGUCCCGUACGAAACG: not above 0.5; GUUCCGUUGGUGUAUUGGUAACGCGUCUCCCUCCGAAGGAGAACACUGCGGGUUCGAGUCCCGUACGGGACG: 0.774; GUUCCGUUGGUGUGAUGGUAACGCGUCUCCAUCCUAAGGAGAAGACUGCGGGUUUGAGUCCCGUACGAAACG: not above 0.5. Consider GUUCCGUUGGUGUAAUGGUCACGCGUCUGCCUCCUAAGGAGAAGACUGCGGGUUCCAAUCCCGUACGGAACG, for which the yeast fitness turned out to be 0.693. Regarding GUUCCGUUGGUGUACUGGUAACGCGUAUCCCUCCUAAGCAGAAGACUACGGGUUCGAGUCCCGUACGGAACG, the yeast fitness came out at 0.546. Consider GUUCCGUUGGUGUAUUGGUAACGCGUCUCCCUCCUAAGGAAAAGACUGCGGGUUCGAGUCCCGUACGGAACG, for which the yeast fitness is not above 0.5. Consider GUUCCGUUGGUGUUACGGUAACGCCUUUCCCUCCUAAGGAGAAGACUGCGGGUUCGAGUCGCGUACGGAACG, for which the yeast fitness was not above 0.5. Next, GUUCCGUUGGUGUAGUGGUAACGCGUCUCCCUCCUAAGGAGAAGACUGCGGGUUCGAGUCCCGUACGGAACG: 1.01; GUUCCGUUGGUGUACUGGUAACGCGUGUCCCUCCUAAGGAGAAGACUGCGGGUUCGAGUCCCGUACGGAGCG: not above 0.5.

Consider GUUCCGUUGGUGUCAUGGUAACGCGUCUCCCUCCUAAGGAGAAGACUGCGGGUUCGAGUCCCCUACGGAACG, for which the yeast fitness was not above 0.5. With GUUCCGUUGGUGUCAUGGUAACGCGUCUCCCUCCUAAGGAGAAGACUGCGGGUUCGAGUCCCGUACGAAACG, the yeast fitness stood at 0.624. Consider GUUCCGUUGGUGUAAUGGUGACGCGUCUCCCUCCUAGGGAGAAGACUGCGGGUACGAGGCCCGUACGGAACG, for which the yeast fitness is not above 0.5.
